In ChEMBL document CHEMBL3872263, “Synthesis and biological evaluation of phosphate isosters of fosmidomycin and analogs as inhibitors of Escherichia coli and Mycobacterium smegmatis 1-deoxyxylulose 5-phosphate reductoisomerases” (Bioorg Med Chem, 2017):

Tests used:
[1] = Inhibition of Escherichia coli His6-tagged DXR preincubated for 2 mins in presence of NADPH followed by DXP substrate addition
In short: (§1)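 Recombinant His-tagged DXR was assayed at 37°C in 50 mM Tris/HCl pH 7.5 with 3 mM MgCl2 and 2 mM DTT. The enzyme was pre-incubated for 2 min with NADPH and the inhibitor at a range of concentrations, then DXP was added to start the reaction and residual activity was measured. IC50 was read from a plot of percent residual activity versus log inhibitor concentration.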

[2] = Inhibition of Mycobacterium smegmatis His6-tagged DXR preincubated for 2 mins in presence of NADPH followed by DXP substrate addition; design: species or system Mycolicibacterium smegmatis; in short: as §1
Escherichia coli [3] = assay: Growth inhibition of Escherichia coli XL1 blue at 160 nmol/disc incubated overnight by paper disc diffusion method; assay type: functional
In short: (§2)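 Paper disc diffusion assay on E. coli XL1 Blue grown in LB agar. 6 mm paper discs were impregnated with the stated amount of compound, and plates were incubated overnight at 37°C.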

Escherichia coli [4] = assay: Growth inhibition of Escherichia coli XL1 blue at 2 nmol/disc incubated overnight by paper disc diffusion method; assay type: functional
In short: (§3)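 Paper disc diffusion on E. coli XL1 Blue growing on LB-agar; 6 mm paper discs impregnated with test compound at the stated amount per disc; plates incubated overnight at 37°C, then growth inhibition read.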

Escherichia coli [5] = assay: Growth inhibition of Escherichia coli XL1 blue at 400 nmol/disc incubated overnight by paper disc diffusion method; assay type: functional; in short: as §3
Escherichia coli [6] = assay: Growth inhibition of Escherichia coli XL1 blue at 80 nmol/disc incubated overnight by paper disc diffusion method; assay type: functional; in short: as §3
Escherichia coli [7] = assay: Growth inhibition of fosmidomycin resistant Escherichia coli incubated overnight by paper disc diffusion method; assay type: functional
Escherichia coli [8] = assay: Activity at Escherichia coli DXR assessed as ratio of Kcat to Km […] in presence of NADPH by Lineweaver-burk plot method
Escherichia coli [9] = assay: Growth inhibition of Escherichia coli XL1 blue at 100 nmol/disc incubated overnight by paper disc diffusion method; assay type: functional; in short: as §2

## O=CN(O)CCOP(=O)(O)O
[1]
  IC50: 342 nM
[2]
  IC50: 2100 nM
Escherichia coli [3]
  diameter of the inhibition zone (DIZ): 24 mm

## O=CN(O)CCCP(=O)(O)O [FOSMIDOMYCIN]
[1]
  IC50: 42 nM
Escherichia coli [4]
  diameter of the inhibition zone (DIZ): 34 mm

## O=C(CCOP(=O)(O)O)NO
[1]
  IC50: 2600 nM
[2]
  IC50: 9200 nM
Escherichia coli [5]
  diameter of the inhibition zone (DIZ): <10 mm

## CC(=O)N(O)CCCP(=O)(O)O [FR-900098]
[1]
  IC50: 4 nM
Escherichia coli [4]
  diameter of the inhibition zone (DIZ): 32 mm

## CN(O)C(=O)CCCP(=O)(O)O
[1]
  IC50: 48 nM
Escherichia coli [6]
  diameter of the inhibition zone (DIZ): 30 mm
Escherichia coli [7]
  diameter of the inhibition zone (DIZ): 18 mm

## CC(=O)[C@@H](O)[C@H](O)CCP(=O)(O)O
Escherichia coli [8]
  kcat/Km: 11700 M⁻¹ s⁻¹

## CC(=O)N(O)CCOP(=O)(O)O
[1]
  IC50: 77 nM
[2]
  IC50: 279 nM
Escherichia coli [9]
  diameter of the inhibition zone (DIZ): 27 mm

## CN(O)C(=O)CCOP(=O)(O)O
[1]
  IC50: 46 nM
[2]
  IC50: 233 nM
Escherichia coli [3]
  diameter of the inhibition zone (DIZ): 20 mm

## O=C(CCCP(=O)(O)O)NO
[1]
  IC50: 170 nM
Escherichia coli [5]
  diameter of the inhibition zone (DIZ): 12 mm

## CC(=O)[C@@H](O)[C@H](O)COP(=O)(O)O
Escherichia coli [8]
  kcat/Km: 412000 M⁻¹ s⁻¹
